Source: PubChem
An excerpt weighted towards active compounds, which were near 1.4% of everything screened.
thrombin 1536 – blocks human thrombin protease activity; P00734; alpha-thrombin, Boc-VPR-AMC fluorogenic substrate cleavage; inhibition, % at 5 µM; 220,000 compounds, 0.26% hits; AID 1046;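 active = inhibition at or above 40%; inactive = inhibition below 40%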;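 also: 0% = enzyme with no compound and 100% = wells without enzyme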
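Material: human alpha-thrombin protein. Incubation: reaction at ambient temperature. Technique: fluorescence of released AMC, ex 355 nm, em 460 nm. Control set: no-compound enzyme wells and no-enzyme blanks. Also added: Boc-VPR-AMC substrate, 15 µM final. Buffer or medium: pH 7.5 Tris (50 mM) with NaCl 150 mM, Tween 20 0.05%.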
hK5 inh – inhibitors of human kallikrein 5; inhibition, % at 5 µM; 210,000 compounds, 0.59% hits; AID 873; recombinant hK5, fluorogenic AMC substrate cleavage; Q9Y337;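 active = inhibition of 40% or more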;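 also: 0% = enzyme controls without compound and 100% = no-enzyme blanks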
FXIa inh 1536 – factor XIa (human) inhibition; P03951; purified FXIa, Boc-Glu-Ala-Arg-AMC fluorogenic substrate; inhibition, % at 5 µM; 220,000 compounds, 0.14% hits;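 active = inhibition of at least 40%; inactive = inhibition below 40%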;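 also: fluorescence of freed AMC excited at 355 nm; 0% = enzyme without compound and 100% = no enzyme blank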
FXIIa inh 1536 – inhibitors of human coagulation factor XIIa | AID 800 | 220,000 compounds, 0.3% hits | purified FXIIa, Boc-QGR-AMC fluorogenic substrate, 2 h | P00748 | inhibition, % at 5 µM; in the data active = inhibition above about 40%;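 also: 0% = enzyme with no compound and 100% = blank without enzyme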
Target sequence (P00748 20-372 limits assumed): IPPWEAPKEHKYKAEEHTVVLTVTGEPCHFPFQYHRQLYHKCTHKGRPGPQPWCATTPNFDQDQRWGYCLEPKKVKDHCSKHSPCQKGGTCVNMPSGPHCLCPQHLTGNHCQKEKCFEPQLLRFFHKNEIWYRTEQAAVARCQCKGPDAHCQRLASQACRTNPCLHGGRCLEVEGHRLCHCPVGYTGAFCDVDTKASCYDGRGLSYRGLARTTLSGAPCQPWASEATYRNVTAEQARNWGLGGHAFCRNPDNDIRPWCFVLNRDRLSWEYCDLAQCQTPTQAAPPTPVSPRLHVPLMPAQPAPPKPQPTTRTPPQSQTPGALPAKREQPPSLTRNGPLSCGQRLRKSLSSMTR
Target sequence (P00748 373-615 limits assumed): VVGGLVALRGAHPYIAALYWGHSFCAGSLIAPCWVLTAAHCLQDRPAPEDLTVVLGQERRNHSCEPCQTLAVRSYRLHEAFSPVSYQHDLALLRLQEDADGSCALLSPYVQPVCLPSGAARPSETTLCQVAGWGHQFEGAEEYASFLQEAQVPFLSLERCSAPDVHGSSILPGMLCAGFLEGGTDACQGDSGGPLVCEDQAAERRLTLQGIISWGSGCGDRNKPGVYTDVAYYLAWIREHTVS
m-calpain inh – blocks pig calpain II enzyme activity. purified calpain II, fluorogenic peptide substrate, 30 min. inhibition, % at 16 µM. 220,000 compounds, 0.37% hits;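 active = inhibition above about 50%, limit read from the data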
Numbers without * were called inactive; nt = not tested or not shown.

SMILES	thrombin 1536	hK5 inh	FXIa inh 1536	FXIIa inh 1536	m-calpain inh
COc1ccc(S(=O)(=O)N(CCCN2CCCC2=O)Cc2cc3cc(C)c(C)cc3[nH]c2=O)cc1	29	86*	1	10	-22
CCOCCCn1cnc2c(c1=O)c1nc3ccccc3nc1n2-c1ccccc1	21	22	13	54*	-486
O=[N+]([O-])C(C1CCS(=O)(=O)C1)C1CCS(=O)(=O)C1 (configuration not stated)	-4	-6	0	-6	-4
O=[N+]([O-])c1ccc(Nc2ccc(F)cc2)nc1	23	55*	1	7	18
COc1ccc(C2=CC(=O)CC(c3ccc(OC)cc3)C2)cc1 (configuration not stated)	7	-1	3	8	16
Cc1ccc2c(C)c(C(=O)Nc3nnc(C)s3)oc2c1	9	-2	23	40*	-1
Cc1c(Cl)cccc1-c1ccc(C(=O)N2CCN(c3ccc([N+](=O)[O-])cc3)CC2)o1	-3	-21	8	4	-2
CC1CCN(S(=O)C23CC4CC(CC(C4)C2)C3)CC1 (configuration not stated)	-8	3	2	8	56*
CCCn1c2c(c(O)c(C(=O)Nc3nccs3)c1=O)CCCC2	101*	33	-4	15	-46
COc1ccc(/C=N/Nc2nc(Nc3ccccc3)nc(N3CCCCC3)n2)cc1OC	-6	0	6	13	-109
Cc1ccc(N2CC(C(=O)N/N=C/c3cccc([N+](=O)[O-])c3)CC2=O)cc1 (configuration not stated)	104*	33	5	17	13
COc1ccc(OC)c(C2=Nn3c(nnc3-c3ccco3)SC2)c1	6	-5	1	5	5
CCO[C@H]1OC(C(=O)N2CCN(C)CC2)=C[C@@H](c2ccc3c(c2)OCO3)[C@@H]1CCCO	0	2	0	5	-1
CCOC(=O)Cc1csc(NS(C)(=O)=O)n1	-5	0	-3	-14	13
COc1ccc(CC(=O)Nc2ccccc2N2CCCCC2)cc1OC	4	112*	22	30	14
C/C(N)=C(/C#N)C(=O)CSc1nnc(COc2ccccc2Cl)o1	-16	-23	-11	10	103*
O=C(Oc1ccc2c(=O)c(Cl)coc2c1)c1cccnc1	23	-10	66*	30	-199
CCC1Cc2c(nc(N)c3c(N)nc(N4CCOCC4)c(C#N)c23)O1 (configuration not stated)	-4	0	-1	nt	-472
COc1ccc(C2C(C(C)=O)=C(O)C(=O)N2c2nc3ccccc3s2)cc1OC (configuration not stated)	6	-5	-2	5	-25
O=C(NC1CCCC1)C1CCCN1S(=O)(=O)c1cccc2cccnc12 (configuration not stated)	-1	1	7	20	-19
COc1ccc(-c2cc(C(F)F)n3ncc(C(=O)N4CCc5ccccc54)c3n2)cc1	20	2	1	11	-275
Oc1cccc(/C=N/N(Cc2ccccc2)c2ccccc2)c1	-8	-5	-3	nt	28
O=C(c1cccc(N2C(=O)c3ccccc3C2=O)c1)N1CCCCCC1	-8	2	-1	8	-14
Cc1cc(=O)[nH]c(SCC(=O)NCC2CCCO2)n1 (configuration not stated)	42*	-3	-7	2	-12
FC(F)(F)c1cc(-c2ccco2)nc(NCc2cccs2)n1	-4	-3	19	23	-30
SMILES	thrombin 1536	hK5 inh	FXIa inh 1536	FXIIa inh 1536	m-calpain inh
CCCn1c(SCC(=O)Nc2cccc(C(=O)OC)c2)nnc1-c1cccnc1	-15	-4	-11	-8	17
O=C(/C=C/c1ccco1)N1CCC(Cc2ccccc2)CC1	-6	-4	-2	5	30
O=C(O)c1cccc(NC(=S)NC(=O)c2ccc(-c3ccccc3)cc2)c1	-2	14	-1	6	70*
Cc1cccc(NC(=O)CC2C(=O)NC3CCCCC3N2C(=O)c2ccccc2Cl)c1 (configuration not stated)	-14	-3	-5	-4	-3
O=[N+]([O-])c1ccc(N2CCCC2)cc1NC1CC1	12	44*	9	9	34
Cc1ccccc1C(=O)NNC(=O)c1ccoc1C	16	63*	2	0	12
Cc1cc(C(=O)CN2C(=O)c3ccccc3C2=O)c(C)n1C1CC1	2	4	-14	15	-44
C=CCNCCCCOc1ccccc1-c1ccccc1	-4	-19	9	16	9
CCOC(=O)N1CCN(c2ccc(Cl)c(Cl)c2)CC1	0	-17	27	10	18
CC(=O)C1=C(C)NC(C)=C(C(C)=O)C1c1cccs1	14	79*	27	2	-34
CCCc1cc(=O)[nH]c(SCC(=O)Nc2ccccc2C#N)n1	-2	-3	-8	2	4
O=C(NCCOC(=O)C1COc2ccccc2O1)C1COc2ccccc2O1 (configuration not stated)	25	46*	5	0	31
CCC(=O)NC(=S)Nc1cccc(NC(=O)c2ccccc2)c1	40*	21	35	35	26
O=C(Cc1cccs1)Nc1nnc(Cc2ccc(F)cc2)s1	23	77*	15	31	-18
CCNC(=S)N(CCc1c(C)[nH]c2ccc(Cl)cc12)Cc1ccco1	-16	-1	-4	6	59*
Cc1ccc(CSc2nnc(-c3ccncc3)n2CC2CCCO2)cc1 (configuration not stated)	19	81*	9	26	16
Cn1cc(C(=O)N/N=C/c2ccc([N+](=O)[O-])cc2)c2ccccc21	-4	-1	0	2	-18
Cc1ccc(O)c(C(=O)c2cnc3c(c2)COc2ccccc2-3)c1	1	-2	3	3	29
COc1ccc(NC(=S)/N=C(\N)Nc2nc(C)c3ccccc3n2)cc1	-1	0	1	6	-28
COc1ccc(NC(NC(=O)c2cccnc2)C(Cl)(Cl)Cl)cc1 (configuration not stated)	12	14	29	55*	16
O=C(c1cc(COc2c(F)cccc2F)on1)N1CCC(c2ccccc2F)C1 (configuration not stated)	-5	-1	0	7	28
CCN(CC)S(=O)(=O)c1ccc2c(c1)c(=O)c(C(=O)NCc1ccco1)cn2C	62*	0	-1	7	-6
CCC(=O)n1nc(-c2cccnc2)nc1NCc1ccc(OC)cc1	100*	1	-1	9	18
COc1ccc(C(CCN2CCCCC2)c2c(OC)cc(OC)c3c(-c4ccccc4)cc(=O)oc23)cc1 (configuration not stated)	2	1	2	9	-27
O=c1cnnc(Nc2cccc(F)c2)[nH]1	-2	1	0	9	-21
COc1ccc(C(C)(C)C)cc1NC(=O)c1ccoc1C	-7	-1	3	6	6
CCCCOC(=O)Nc1cccc(C(=O)OCC)c1	-1	16	3	17	16
O=C(CC(Nc1ccc(F)cc1)C(=O)O)c1ccccc1 (configuration not stated)	4	52*	1	2	10
